Shown are actives, neighbours in structure and some others; about 2% of the full set was active somewhere.
ABCB6 inh MLPCN = ABCB6 transporter inhibitors, primary screen, K562-ABCB6 cells, flow cytometry, MLPCN library. ATP-binding cassette sub-family B member 6 (Homo sapiens), Q9NP58. K562-ABCB6 porphyrin accumulation, 1 h; stronger effect = lower value. fluorescence ratio to DMSO, % at 10 µM. 360,000 tested, 0.19% active;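 active means fluorescence ratio to DMSO below 75%, the collection mean minus 3 SD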;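 further: signal is porphyrin accumulated inside mitochondria; 100% equals median channel fluorescence of DMSO control wells; lower ratio means ABCB6 inhibition with less porphyrin fluorescence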
FGF22 binding = binders of human FGF22 protein, primary screen, FGF22 synaptogenesis inhibitor project, biophysical, thermal shift, single point. Fibroblast growth factor 22 (Homo sapiens), Q9HCT0. recombinant FGF22 thermal shift, SYPRO orange fluorescence; percent of sucrose octasulfate shift, DMSO zero. activity (Tm shift, normalised), % at 9.99 µM. 340,000 tested, 1.5% active;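 active means mean Tm shift, scaled 0 neutral to 100 positive control, at about 1.3% or above, every replicate too, limit read from the data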
Target sequence (Q9HCT0 whole entry, looked up): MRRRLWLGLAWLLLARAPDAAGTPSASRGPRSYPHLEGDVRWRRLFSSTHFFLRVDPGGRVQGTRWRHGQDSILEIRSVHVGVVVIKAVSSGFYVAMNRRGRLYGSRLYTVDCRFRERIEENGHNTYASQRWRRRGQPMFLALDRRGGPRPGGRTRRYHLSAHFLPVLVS
MT1-MMP act inh = blockers of MT1-MMP proenzyme processing, primary screen, HT1080 RFP-PRO-GFP cells, GFP/RFP fluorescence; GFP/RFP ratio change, % at 20 µM; 360,000 tested, 0.061% active; GFP/RFP ratio fluorescence, overnight; percent of plate control window, DMSO zero; AID 651647, 2012; Matrix metalloproteinase-14 (Homo sapiens), P50281;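 active means GFP/RFP ratio change of at least 30% with cell ATP level not reduced by more than half and red fluorescence within 50% of control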
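Assay system: RFP-PRO-GFP reporter HT1080 cells; read-out basis: GFP/RFP fluorescence ratio; benchmarks: DMSO wells and RFP-L50D-GFP cells; doses: 20 µM single dose, 1% DMSO; schedule: overnight cell settling, then overnight compound exposure, 37 °C, 5% CO2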
DAGLB inhibitor = DAGLB lipase inhibitors, primary screen, biochemical, fluorescence, HTS; Diacylglycerol lipase-beta (Homo sapiens), Q8NCG7; HEK293T DAGLB membrane lysate, EnzChek fluorogenic substrate; inhibition, % at 5.17 µM; 340,000 tested, 0.059% active; in the data active means inhibition above about 34%;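 further: 0% = enzyme with vehicle and 100% = wells lacking enzyme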
Exocytosis inh = LAMP-1 surface exposure blockers, TALL-104 cells – cell-based, flow cytometry, MLPCN library, primary screen; 360,000 tested, 0.66% active; AID 651702, 2012; TALL-104 LAMP-1 surface exposure; cells stimulated with thapsigargin and PMA; inhibition, % at 10 µM;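 active means inhibition above about 55%, limit read from the data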
VLA-4 inh = inhibition in human VLA-4 binding assay, primary screen, VLA-4 allosteric modulator project, MLPCN library, flow cytometry, VLA-4 expressing cells; Integrin alpha-4 (Homo sapiens), P13612; ligand binding flow cytometry; inhibition, % (about 7 µM as worked out from the volumes in the protocol); 330,000 tested, 0.2% active; in the data active means inhibition above about 50%
* marks the source's active call; other numbers are inactive results; x = no result given.

SMILES | ABCB6 inh MLPCN | FGF22 binding | MT1-MMP act inh | DAGLB inhibitor | Exocytosis inh | VLA-4 inh
O=C(Nc1c2c(nn1-c1ccc(Cl)cc1)CS(=O)(=O)C2)C1CC1 | 94.0 | 0.0 | 1.0 | 2.2 | -1.0 | -0.4
CCCc1cc(=O)n2[nH]c(C)nc2n1 | 103.0 | x | 0.3 | -3.4 | -3.1 | 16.7
O=C(COC(=O)C1CC(=O)N(Cc2ccccc2)C1)Nc1ccc([N+](=O)[O-])cc1Br (centres undefined) | 98.0 | 43.1* | -1.9 | 1.1 | -4.3 | x
CC1=NOC(=O)/C1=C\c1ccc(-c2cccc(Cl)c2)o1 | 120.0 | x | -7.2 | 27.6 | 100.2* | -15.8
CC1N=C(SCC(=O)c2ccc(F)cc2)N2C(C)N=C(SCC(=O)c3ccc(F)cc3)N12 (centres undefined) | 102.0 | 43.1* | 5.1 | 13.1 | -0.4 | x
O=C(Nc1ccc(Cl)cc1)Nc1ccc(S(=O)(=O)Nc2ncccn2)cc1 | 102.0 | 0.7 | 0.1 | 5.7 | -4.1 | 22.6
CCOC(=O)c1ccc(Oc2cn[nH]c2-c2ccc(O)cc2O)cc1 | 95.0 | x | 5.8 | 1.6 | 5.2 | 11.9
O=C(COC(=O)c1cc(Br)ccc1Cl)NC(=O)NCc1ccccc1 | 104.0 | 44.0* | 1.9 | -0.4 | -1.1 | 7.5
COC(c1ccccc1)c1nnc(CCC(=O)N(C)CCc2ccccc2)o1 (centres undefined) | 96.0 | 43.7* | -1.1 | 0.3 | -0.2 | 10.3
O=C(NCC[C@@H]1CC[C@@H](NC(=O)c2ccc3c(c2)OCO3)[C@@H](CO)O1)Nc1cc(F)ccc1F | x | -0.2 | x | x | x | x
O=C(Cn1c(C(F)(F)F)nc2ccccc21)N=Nc1c(O)[nH]c2ccc(Br)cc12 | 98.0 | 43.1* | -1.5 | 0.8 | -4.6 | -7.4
COCC(=O)Nc1ccc2c(c1)C(=O)N(C)C[C@@H](OC)[C@H](C)CN(C(C)=O)[C@@H](C)CO2 | x | -0.3 | x | x | x | x
Cc1ccccc1N=Cc1cccc(O)c1O | 100.0 | x | -4.9 | 7.0 | 5.9 | 9.0
CC=Cc1ccc2n(c1=O)C[C@H]1[C@H](CO)[C@@H](C(=O)NCc3ccccc3)[C@@H]2N1CC (mixture of isomers) | x | 1.4* | x | x | x | x
C[C@@H]1CN([C@@H](C)CO)C(=O)c2cc(NC(=O)Nc3cccc4ccccc34)ccc2O[C@@H](C)CCCCO[C@H]1CN(C)C(=O)Cc1ccccc1 | x | -0.2 | x | x | x | x
O=S(=O)(c1cccc2cccnc12)N1CCN(Cc2ccc3c(c2)OCO3)CC1 | 99.0 | x | 0.7 | -0.2 | 0.3 | 15.8
Cc1ccc([N+](=O)[O-])cc1S(=O)(=O)Nc1cccc(S(=O)(=O)NC2=NCCC2)c1 | 101.0 | 44.5* | 1.0 | 0.6 | 2.1 | 0.4
Cc1ccc(S(=O)(=O)NCCC(=O)Nc2ccc(Cl)c(Cl)c2)cc1C | 101.0 | 46.6* | -1.3 | -0.1 | 18.2 | -15.1
CCCNC(=O)C[C@H]1CC[C@@H]2[C@H](COc3ccc(NC(=O)Nc4c(C)noc4C)cc3C(=O)N2C)O1 | x | -0.1 | x | x | x | x
Cc1ccc(S(=O)(=O)Cc2cc(F)c([N+](=O)[O-])cc2[N+](=O)[O-])cc1 | 98.0 | x | -5.0 | 1.2 | 72.2* | 25.8
COC(=O)CN1C(=O)N/C(=C/c2ccc(C)o2)C1=O | 97.0 | 0.0 | -11.9 | 0.3 | 5.5 | -10.8
O=C1Nc2ccccc2C1=Nc1ccc(-c2nnc3n2CCCCC3)cc1 | 96.0 | 42.9* | -2.6 | -3.0 | 2.9 | 31.4
Cc1c(C(=O)NC(=S)Nc2ccc(N3CCOCC3)cc2)cccc1[N+](=O)[O-] | 99.0 | 43.0* | 5.5 | -1.0 | 7.8 | 11.3
C[C@@H]1CN([C@@H](C)CO)C(=O)c2cc(NS(=O)(=O)c3ccc(Cl)cc3)ccc2O[C@@H](C)CCCCO[C@H]1CN(C)C | x | -0.1 | x | x | x | x
Cc1ccc(N=Cc2cccc(O)c2O)c(C)c1 | 101.0 | x | 18.7 | 13.0 | 92.9* | 6.6

Screening results as filed in PubChem.
